Experimental data as given in ChEMBL document CHEMBL1123823, “[1-Desamino, 7-lysine, 8-arginine]vasotocin: attachment of reporter groups and affinity ligands through the lysine side chain” (J Med Chem, 1987).
Where a SMILES comes first, the peptide text is derived from it. Bridges are numbered along the chain shown (N, C = ends). [ ]: non-standard residue; d: D form. The star is where a group is joined. Benzoyl(4-N3) = [N-]=[N+]=Nc1ccc(C(=O)*)cc1; Mpa = O=C(O)CCS

What was measured:
[1] = tested on: Rattus norvegicus; assay: Antidiuretic activity was determined in water loaded, ethanol-anesthetized rats.; type: functional, Urine
[2] = tested on: Rattus norvegicus; assay: (§1) Pressor activity was determined in urethane-anesthetized, phenoxybenzamine treated rats.; type: functional
[3] = tested on: Rattus norvegicus; assay: as §1; type: functional, organism-based; settings: read-out: pA2 (converted)
[4] = Toad bladder hydroosmotic activity was determined; type: functional; settings: read-out: ED50 (the source's name)
Summary of the method: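 Osmometric measurement of bladder water permeability. Bladders were suspended in humidified air, and paper disks holding 8 μL of hypertonic Ringer's, with or without peptide at various concentrations, were placed on the outer surface of the bladder wall. The Ringer's contained NaCl 110, KCl 3.5, CaCl₂ 1, MgCl₂ 1, glucose 5.5 and Tris-HCl 10 mmol/L, pH 7.5, 236 mOsm/kg H₂O. Dose-response curves were constructed.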

| SMILES | Antidiuretic activity [1] | Pressor activity [2] | Kb [3] | EC50 [4] |
| --- | --- | --- | --- | --- |
| CC[C@H](C)[C@@H]1NC(=O)[C@H](Cc2ccc(O)cc2)NC(=O)CCSSC[C@@H](C(=O)N[C@@H](CCCCNC(=O)c2ccc(N=[N+]=[N-])cc2)C(=O)N[C@@H](CCCN=C(N)N)C(=O)NCC(N)=O)NC(=O)[C@H](CC(N)=O)NC(=O)[C@H](CCC(N)=O)NC1=O ([Mpa]YIQNCK(Benzoyl(4-N3))RG-NH2; disulfide 1-6) [listing 1 of 2 here] | 19.7 U/mg |  |  |  |
| CC[C@H](C)[C@@H]1NC(=O)[C@H](Cc2ccc(O)cc2)NC(=O)[C@@H](N)CSSC[C@@H](C(=O)N2CCC[C@H]2C(=O)N[C@@H](CCCN=C(N)N)C(=O)NCC(N)=O)NC(=O)[C@H](CC(N)=O)NC(=O)[C@H](CCC(N)=O)NC1=O [VASOTOCIN] (H-CYIQNCPRG-NH2; disulfide 1-6) | 231 U/mg | 160 U/mg |  |  |
| CC[C@H](C)[C@@H]1NC(=O)[C@H](Cc2ccc(O)cc2)NC(=O)CCSSC[C@@H](C(=O)N[C@@H](CCCCNC(=O)c2ccc(N=[N+]=[N-])cc2)C(=O)N[C@@H](CCCN=C(N)N)C(=O)NCC(N)=O)NC(=O)[C@H](CC(N)=O)NC(=O)[C@H](CCC(N)=O)NC1=O ([Mpa]YIQNCK(Benzoyl(4-N3))RG-NH2; disulfide 1-6) [listing 2 of 2 here] |  |  | 251 nM |  |
| CC[C@H](C)[C@@H]1NC(=O)[C@@H](Cc2ccc(O)cc2)NC(=O)CCSSC[C@@H](C(=O)N[C@H](CCCCNC(=O)CCCCC2SCC3NC(=O)NC32)C(=O)N[C@@H](CCCN=C(N)N)C(=O)NCC(N)=O)NC(=O)[C@H](CC(N)=O)NC(=O)[C@@H](CCC(N)=O)NC1=O (stereo partly drawn) | 4.3 U/mg | 0 U/mg |  | 210 nM |
| CC[C@H](C)[C@@H]1NC(=O)[C@H](Cc2ccc(O)cc2)NC(=O)CCSSC[C@@H](C(=O)N2CCC[C@H]2C(=O)N[C@@H](CCCN=C(N)N)C(=O)NCC(N)=O)NC(=O)[C@H](CC(N)=O)NC(=O)[C@H](CCC(N)=O)NC1=O ([Mpa]YIQNCPRG-NH2; disulfide 1-6) | 890 U/mg | 256 U/mg |  |  |
| CC[C@H](C)[C@@H]1NC(=O)[C@H](Cc2ccc(O)cc2)NC(=O)CCSSC[C@@H](C(=O)N[C@@H](CCCCN)C(=O)N[C@@H](CCCN=C(N)N)C(=O)NCC(N)=O)NC(=O)[C@H](CC(N)=O)NC(=O)[C@H](CCC(N)=O)NC1=O ([Mpa]YIQNCKRG-NH2; disulfide 1-6) | 29 U/mg | 0 U/mg |  | 22 nM |
| N=C(N)NCCC[C@H](NC(=O)[C@@H]1CCCN1C(=O)[C@@H]1CSSC[C@H](N)C(=O)N[C@@H](Cc2ccc(O)cc2)C(=O)N[C@@H](Cc2ccccc2)C(=O)N[C@@H](CCC(N)=O)C(=O)N[C@@H](CC(N)=O)C(=O)N1)C(=O)NCC(N)=O [VASOPRESSIN] |  |  |  | 9.5 nM |
